Measured values as given in paper PMC3812312 (Journal of medicinal chemistry, 2013).
Entries after “also recorded” stand apart in the source; their conditions may differ.

Columns and labels:
[1] = test system: MCF-7 cells; experiment: Cell viability assay; format: cell-based, human
[2] = test system: VERO cells; experiment: Cell viability assay; format: cell-based; conditions: VERO versus MCF-7
[3] = test system: human recombinant HDAC6; experiment: HDAC activity assay; format: biochemical; conditions: HDAC6 vs HDAC1 and HDAC8
Summary of the method: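 Run under contract. Human recombinant HDAC1, HDAC6 or HDAC8 incubated with HDAC substrate, 5 μg BSA and serial dilutions of test compound (DMSO stocks; 1% DMSO final, top 100 μM) in duplicate, 37 °C, 30 min. Developer added for 15 min at room temperature; fluorescence ex 360/em 460 nm.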

[4] = target: human recombinant HDAC1 (Homo sapiens, UniProt Q13547); experiment: HDAC activity assay; format: biochemical; conditions: HDAC isoforms 1, 6 and 8 tested
[5] = test system: MDA-MB-231 cells; experiment: Cell viability assay; format: cell-based; conditions: 72 hours after drug dosing; ERα−/β− breast cancer
Summary of the method: (§1)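 Cell lines: MCF-7 (gift) and MDA-MB-231, DU145 and Vero (ATCC), kept in EMEM with 10% FBS, with or without antibiotics, at 37 °C under 5% CO2. Cells exposed to test compound in duplicate for 72 h; viability read by MTS and MTT colorimetric assays per manufacturer's instructions. IC50 obtained by logit plot analysis.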

[6] = test system: DU145 cells; experiment: Cell viability assay; format: cell-based; conditions: 72 hours after drug dosing; metastatic prostate cancer
Summary of the method: as §1

[7] = target: T1, human ERα ligand binding domain (Homo sapiens, UniProt P03372); experiment: ERα agonist luciferase reporter assay in HEK 293T cells; format: cell-based; conditions: 10 μM, charcoal stripped serum
T1 sequence (P03372 301-595): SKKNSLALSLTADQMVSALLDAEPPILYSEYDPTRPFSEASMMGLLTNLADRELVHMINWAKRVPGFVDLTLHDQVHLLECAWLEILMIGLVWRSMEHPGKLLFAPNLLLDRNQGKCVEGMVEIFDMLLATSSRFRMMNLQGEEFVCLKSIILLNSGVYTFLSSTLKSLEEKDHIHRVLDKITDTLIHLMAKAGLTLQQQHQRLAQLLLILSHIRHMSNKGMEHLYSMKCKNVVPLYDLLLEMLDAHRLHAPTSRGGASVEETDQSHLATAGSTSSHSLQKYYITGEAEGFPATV

[8] = target: human ERβ LBD (Homo sapiens, UniProt Q92731); experiment: ERβ agonist luciferase reporter assay in HEK 293T cells; format: cell-based; conditions: 10 μM; for ERβ agonist activity: HEK-luciferase assay; for ER subtype preference (ratio of ERα to ERβ agonist activity): agonist assay
[9] = target: T2, human recombinant HDAC8 (Homo sapiens, UniProt Q9BY41); experiment: HDAC activity assay; format: biochemical; conditions: maximum concentration tested 100 μM
T2 sequence (Q9BY41 1-377): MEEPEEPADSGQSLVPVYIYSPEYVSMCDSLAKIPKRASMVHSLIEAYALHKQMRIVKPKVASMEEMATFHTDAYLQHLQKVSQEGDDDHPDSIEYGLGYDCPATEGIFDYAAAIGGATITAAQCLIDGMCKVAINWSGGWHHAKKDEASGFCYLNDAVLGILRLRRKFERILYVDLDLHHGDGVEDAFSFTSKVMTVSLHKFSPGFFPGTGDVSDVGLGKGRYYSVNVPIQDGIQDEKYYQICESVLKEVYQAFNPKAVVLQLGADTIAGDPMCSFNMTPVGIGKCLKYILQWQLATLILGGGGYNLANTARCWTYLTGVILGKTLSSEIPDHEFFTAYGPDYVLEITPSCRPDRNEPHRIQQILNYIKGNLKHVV

Chain of human ERβ LBD (Q92731 263-530): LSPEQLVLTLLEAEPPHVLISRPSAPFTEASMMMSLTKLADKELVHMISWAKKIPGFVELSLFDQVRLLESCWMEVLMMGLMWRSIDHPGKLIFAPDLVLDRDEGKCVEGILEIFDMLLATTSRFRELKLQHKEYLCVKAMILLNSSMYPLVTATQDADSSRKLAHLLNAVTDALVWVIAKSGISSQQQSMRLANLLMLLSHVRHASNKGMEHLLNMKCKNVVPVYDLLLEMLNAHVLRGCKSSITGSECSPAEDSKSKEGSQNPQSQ
Chain of human recombinant HDAC1 (Q13547 whole entry, canonical isoform): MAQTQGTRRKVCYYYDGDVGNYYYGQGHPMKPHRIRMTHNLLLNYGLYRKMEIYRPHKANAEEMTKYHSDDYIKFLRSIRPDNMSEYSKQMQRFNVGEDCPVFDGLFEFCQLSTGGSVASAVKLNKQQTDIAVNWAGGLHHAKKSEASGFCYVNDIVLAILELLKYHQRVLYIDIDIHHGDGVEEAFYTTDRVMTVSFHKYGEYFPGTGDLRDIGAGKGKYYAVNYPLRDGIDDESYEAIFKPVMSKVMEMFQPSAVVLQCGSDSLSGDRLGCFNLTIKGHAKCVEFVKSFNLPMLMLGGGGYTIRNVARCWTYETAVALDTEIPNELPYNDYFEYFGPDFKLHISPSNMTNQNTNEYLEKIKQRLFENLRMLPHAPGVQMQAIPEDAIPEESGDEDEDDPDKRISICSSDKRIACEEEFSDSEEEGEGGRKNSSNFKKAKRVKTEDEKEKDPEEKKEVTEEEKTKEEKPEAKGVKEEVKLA

CC/C(=C(\c1ccccc1)c1ccc(OCCN(C)Cc2ccc(NC(=O)CCCCCCC(=O)NO)cc2)cc1)c1ccccc1 [compound 3, Tamoxifen-SAHA Conjugate]
potency relative to SAHA against MCF-7 (fold less potent) [1]: equipotent to SAHA
in vitro therapeutic index (IVTI) [2]: greater IVTI
HDAC isoform selectivity [3]: selective for HDAC6

C[C@]12CC[C@@H]3c4ccc(O)cc4CC[C@H]3[C@@H]1CC[C@@]2(O)c1cn(CCCCCCC(=O)NO)nn1 [1d, 7-(4-((8R,9S,13S,14S,17S)-3,17-dihydroxy-13-methyl-7,8,9,11,12,13,14,15,16,17-decahydro-6H-cyclopenta[a]phenanthren-17-yl)-1H-1,2,3-triazol-1-yl)-N-hydroxyheptanamide]
HDAC inhibition activity, overall (isoform not given) [4]: most potent HDACi; also recorded: nM HDACi potency
antiproliferative activity IC50, MDA-MB-231 [5]: inhibit the growth of MDA-MB-231
antiproliferative activity IC50, DU145 [6]: evidence of DU145 cell growth inhibition
ERα agonist activity (fold activation, relative to control no drug) [7]: most significant ERα agonist effect
ERβ agonist activity [8]: significant ERβ activation
ER subtype preference (ratio of ERα to ERβ agonist activity) [8]: preferentially bind ERβ
HDAC8 inhibition IC50 [9]: order of magnitude greater HDAC8 inhibition

C[C@]12CC[C@@H]3c4ccc(O)cc4CC[C@H]3[C@@H]1CC[C@@]2(O)c1cn(CCCCCCCC(=O)NO)nn1 [1e, 8-(4-((8R,9S,13S,14S,17S)-3,17-dihydroxy-13-methyl-7,8,9,11,12,13,14,15,16,17-decahydro-6H-cyclopenta[a]phenanthren-17-yl)-1H-1,2,3-triazol-1-yl)-N-hydroxyoctannamide]
HDAC inhibition activity, overall (isoform not given) [4]: poor HDAC inhibition profile
ER subtype preference (ratio of ERα to ERβ agonist activity) [8]: too weak in vitro to have an obvious preference

C[C@]12CC[C@@H]3c4ccc(O)cc4CC[C@H]3[C@@H]1CC[C@@]2(O)c1cn(CCCCC(=O)NO)nn1 [1b, 5-(4-((8R,9S,13S,14S,17S)-3,17-dihydroxy-13-methyl-7,8,9,11,12,13,14,15,16,17-decahydro-6H-cyclopenta[a]phenanthren-17-yl)-1H-1,2,3-triazol-1-yl)-N-hydroxypentanamide]
ERα agonist activity (fold activation, relative to control no drug) [7]: most significant ERα agonist effect

CC/C(=C(\c1ccccc1)c1ccc(OCCN(C)Cc2ccc(-c3cn(CCCCCC(=O)NO)nn3)cc2)cc1)c1ccccc1 [compound 2, Tamoxifen-Triazolylhydroxamic acid]
potency relative to SAHA against MCF-7 (fold less potent) [1]: about 1.7 fold
in vitro therapeutic index (IVTI) [2]: greater IVTI

C[C@]12CC[C@@H]3c4ccc(O)cc4CC[C@H]3[C@@H]1CC[C@@]2(O)c1cn(CCCCCC(=O)NO)nn1 [1c, 6-(4-((8R,9S,13S,14S,17S)-3,17-dihydroxy-13-methyl-7,8,9,11,12,13,14,15,16,17-decahydro-6H-cyclopenta[a]phenanthren-17-yl)-1H-1,2,3-triazol-1-yl)-N-hydroxyhexanamide]
HDAC inhibition activity, overall (isoform not given) [4]: most potent HDACi; also recorded: nM HDACi potency
antiproliferative activity IC50, MDA-MB-231 [5]: inhibit the growth of MDA-MB-231
antiproliferative activity IC50, DU145 [6]: evidence of DU145 cell growth inhibition
ERβ agonist activity [8]: significant ERβ activation
ER subtype preference (ratio of ERα to ERβ agonist activity) [8]: preferentially bind ERβ

C[C@]12CC[C@@H]3c4ccc(O)cc4CC[C@H]3[C@@H]1CC[C@@]2(O)c1cn(CCCC(=O)NO)nn1 [1a, 4-(4-((8R,9S,13S,14S,17S)-3,17-dihydroxy-13-methyl-7,8,9,11,12,13,14,15,16,17-decahydro-6H-cyclopenta[a]phenanthren-17-yl)-1H-1,2,3-triazol-1-yl)-N-hydroxybutanamide]
HDAC inhibition activity, overall (isoform not given) [4]: most potent HDACi
antiproliferative activity IC50, MDA-MB-231 [5]: comparable; also recorded: inhibit the growth of MDA-MB-231
antiproliferative activity IC50, MCF-7 ([1]; 72 hours after drug dosing, ERα+/β+ breast cancer): comparable
in vitro therapeutic index (IVTI) [2]: greater IVTI
ER subtype preference (ratio of ERα to ERβ agonist activity) [8]: too weak in vitro to have an obvious preference
